Assay outcomes from PubChem.
Lipid droplet: hepatic lipid droplet formation modulation; AML12 mouse hepatocytes, oleate lipid droplets, BODIPY imaging; actives 0.4% (n = 240,000); inhibition, % at 6.5 µM; AID 1656;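 active = lipid droplet intensity inhibited by at least 50%, with more than 500 cells counted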
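material = mouse AML12 hepatocyte cell line, fixed after treatment | also added = 100 µM oleic acid challenge | doses = compound at 6.5 µM only | schedule = overnight exposure | technique = Image-based BODIPY and DAPI two-channel analysis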
MEKK2 WT-MEK5: raises or lowers MEK5 binding to wildtype human MEKK2 PB1 domain; bead flow cytometry, Alexa488-MEK5 binding to MEKK2 WT; actives lie on both sides; binding response (% of control), % at 10 µM; Q9Y2U5; actives 1.1% (n = 290,000); in the data active = binding response below about 67% or above about 130%
MEKK2 mut-MEK5: signal of MEK5 binding to mutant human MEKK2 PB1 domain | bead flow cytometry, Alexa488-MEK5 binding to MEKK2 mutant | percent response, % at 10 µM | actives 0.35% (n = 290,000) | AID 1530; in the data active = percent response above about 24%, passing the limit was not always enough
MEKK3 PB1 HTS: modulators (inhibitors or enhancers) of MEK5 binding to human MEKK3 PB1 domain; actives 1.4% (n = 290,000); Q99759; binding response (% of control), % at 10 µM; bead-based flow cytometry, Alexa488-MEK5 binding to MEKK3; actives lie on both sides; 0 = blocked by unlabeled MEK5, 100 = vehicle;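 active = binding response more than 3 SD above or below the average of its plate-row segment, actives on both sides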;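 note: Alexa488 bead fluorescence after subtracting the streptavidin-only scavenger bead signal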
Target sequence (Q99759 whole entry, looked up, the tested form may be a part): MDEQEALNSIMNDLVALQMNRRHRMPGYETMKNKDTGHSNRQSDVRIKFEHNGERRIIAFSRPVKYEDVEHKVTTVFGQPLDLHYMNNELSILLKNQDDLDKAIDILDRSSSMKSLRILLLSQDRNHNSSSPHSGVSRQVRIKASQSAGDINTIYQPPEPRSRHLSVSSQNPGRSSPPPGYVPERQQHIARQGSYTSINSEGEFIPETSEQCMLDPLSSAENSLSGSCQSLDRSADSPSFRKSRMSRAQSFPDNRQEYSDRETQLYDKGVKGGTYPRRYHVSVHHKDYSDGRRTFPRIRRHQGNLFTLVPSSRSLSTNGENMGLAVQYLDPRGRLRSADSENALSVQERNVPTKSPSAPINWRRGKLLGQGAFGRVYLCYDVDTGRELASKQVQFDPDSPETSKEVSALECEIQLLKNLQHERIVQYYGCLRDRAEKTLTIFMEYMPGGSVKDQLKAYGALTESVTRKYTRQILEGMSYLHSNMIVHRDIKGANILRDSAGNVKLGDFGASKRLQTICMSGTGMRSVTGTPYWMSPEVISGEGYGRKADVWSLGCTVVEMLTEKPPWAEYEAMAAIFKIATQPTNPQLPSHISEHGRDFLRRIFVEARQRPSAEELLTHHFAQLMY
MEKK2wt confirm: raises or lowers MEK5 binding to wildtype human MEKK2, retest. shares compounds with MEKK3 PB1 HTS. bead flow cytometry, Alexa488-MEK5 binding to MEKK2 WT; actives lie on both sides. binding response (% of control), % at 10 µM. actives 2.4% (n = 5,900). AID 1892; in the data active = binding response below about 16% or above about 210%; inactive = in between
MEKK2mut confirm: signal of MEK5 binding to mutant human MEKK2, retest; shares compounds with MEKK3 PB1 HTS; percent response, % at 10 µM; bead flow cytometry, Alexa488-MEK5 binding to MEKK2 mutant; actives 2% (n = 5,900); in the data active = percent response mostly above about 71%, no sharp cut-off; inactive = mostly below about 38%;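 note: higher means compound restores mutant binding toward wildtype level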
MEKK3 confirm: MEKK3-MEK5 PB1 inhibition, single concentration confirmation | shares compounds with MEKK3 PB1 HTS | bead flow cytometry, Alexa488-MEK5 binding to MEKK3; hits give low values | binding response (% of control), % at 10 µM | actives 1.8% (n = 5,900);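 active = binding response below 72% of control, or above a set upper limit, though filed actives all read lower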;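 note: lower values mean stronger disruption of MEK5 binding to MEKK3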
Each line names hits and unclear results; the compound was inactive in the other large screens (follow-up assays come after a bar, where shown); [ ] = another dose, or the depositor's remark. Only some compounds are listed: those with a hit (about 2.6% of all), similar ones and a draw of the others.

Cn1nc(CC(=O)Nc2ccc(N3CCN(C(=O)OC(C)(C)C)CC3)cc2)c2ccccc2c1=O	none (no result: MEKK2 WT-MEK5, MEKK2 mut-MEK5, MEKK3 PB1 HTS)
COc1ccc2c(C)cc3nncn3c2c1	none
NC1=NC[C@H](Cc2ccc(O)cc2)N1CC1CCCCC1	none
CCn1cc([N+](=O)[O-])c(C(=O)Nc2ccn(Cc3ccccc3F)n2)n1	none
COc1ccc(NC(=O)C2Cc3ccccc3O/C2=N\O)cc1 (configuration not stated)	none (no result: Lipid droplet)
O=[N+]([O-])c1cccc(/C=C/c2ccncc2)c1	none
NCCNC(=O)c1c(NC(=O)c2ccccc2)sc2c1CCCC2	MEKK2 WT-MEK5 149, MEKK2 mut-MEK5 30 | MEKK2wt confirm inactive | MEKK2mut confirm inactive | MEKK3 confirm inactive
CCC(C)(C)NC(=O)C(c1ccc(OC)cc1)N(Cc1ccc(OC)cc1)C(=O)CCC(=O)Nc1cc(C)on1 (configuration not stated)	none
CS(=O)(=O)N(CC(=O)N1CCc2ccccc2C1)Cc1ccccc1	none
CC(C)C[C@@H](C(=O)NCc1ccco1)N1C(=O)N2CCc3c([nH]c4ccccc34)[C@@]2(C)C1=O	none (no result: Lipid droplet)
CN(Cc1ccc(Br)cc1)CC(O)COc1cccc(Br)c1 (configuration not stated)	none
COc1ccc(/C=N/NC(=O)CCn2cnc(-c3ccccc3)c2-c2ccccc2)cc1OC	MEKK3 PB1 HTS 64[inhibitor] | MEKK2wt confirm inactive | MEKK2mut confirm inactive | MEKK3 confirm inactive
Cc1cccc(N(CC(=O)NCc2ccc(F)cc2)C(=O)c2ccco2)c1	none
COC(=O)c1c(C)oc2ccc(N(C(C)=O)S(=O)(=O)c3ccccc3)cc12	none
O=C(COc1ccccc1-c1ccccc1)NCc1cccc(Cl)c1	MEKK2 WT-MEK5 147 | MEKK2wt confirm inactive | MEKK2mut confirm inactive | MEKK3 confirm inactive
OCCCCNCc1ccc(OCc2ccccc2Cl)cc1	MEKK2 WT-MEK5 163, MEKK2 mut-MEK5 27 (no result: Lipid droplet) | MEKK2wt confirm inactive | MEKK2mut confirm inactive | MEKK3 confirm inactive
c1ccc2oc(-c3ccc(Nc4nc(N5CCCC5)nc(N5CCOCC5)n4)cc3)nc2c1	none
COc1cc(/C=N/n2cnnc2)ccc1OC(=O)c1ccncc1	MEKK3 PB1 HTS 56.0[inhibitor] (no result: Lipid droplet) | MEKK2wt confirm inactive | MEKK2mut confirm inactive | MEKK3 confirm inactive
CCOc1ccccc1NC(=S)N1CCN(c2nc(-c3cccc(OC)c3)cs2)CC1	none
O=C(Nc1cccc2cccnc12)c1ccc(Cl)cc1Cl	none
Cc1cccc(SCC(=O)Nc2ccc3c(c2)OCCO3)c1	none
COc1ccc(CCN(C)C(=O)CNC(=O)Cc2cccc3ccccc23)cc1OC	none
C#CCOCCOCCOCCNc1nc(N2CCN(C(=O)C([C@@H](C)CC)n3cc(C(N)COC(=O)C(F)(F)F)nn3)CC2)nc(N2CCN(C(=O)[C@H](CCCCN)n3cc(C(N)[C@H](C)CC)nn3)CC2)n1 (some centres not stated)	MEKK2 WT-MEK5 304, MEKK2 mut-MEK5 62 (no result: Lipid droplet) | MEKK2wt confirm 237 | MEKK2mut confirm 86 | MEKK3 confirm inactive
COc1ccc(-c2cn3cccnc3n2)cc1NC(=O)c1cc(OC)c(OC)c(OC)c1	MEKK2 WT-MEK5 27[inhibitor], MEKK3 PB1 HTS 20[inhibitor] | MEKK2wt confirm inactive | MEKK2mut confirm inactive | MEKK3 confirm inactive
COc1ccc(C[C@H]2CN3C(=NC[C@H]3C)N2CCNC(=O)c2ccc(C)c(Br)c2)cc1	none
COC(=O)c1sc(N2CCN(c3ccc(Cl)cc3)CC2)nc1N	none
CC(C)(C)c1ccc(C2CC2C(=O)N/N=C\c2cc3ccccc3nc2Cl)cc1 (configuration not stated)	none (no result: Lipid droplet)
COc1cc(/C=N/n2cnnc2)ccc1OC(=O)c1cccnc1	none
Cc1ccccc1OCC(O)CNC1CCC(NCC(O)COc2ccccc2C)CC1 (configuration not stated)	MEKK2 WT-MEK5 219, MEKK2 mut-MEK5 76 | MEKK2wt confirm 207 | MEKK2mut confirm 70 | MEKK3 confirm inactive
Cc1ccc(-c2noc(CCC(=O)NC3CCN(Cc4ccccc4)CC3)n2)cc1	none (no result: Lipid droplet)
COc1cc(/C=N/NC(=O)C[n+]2ccccc2)cc(OC)c1OC(C)=O	MEKK2 WT-MEK5 60.0[inhibitor], MEKK3 PB1 HTS 73.0[inhibitor] | MEKK2wt confirm inactive | MEKK2mut confirm inactive | MEKK3 confirm inactive
CCCn1c(SCC(=O)O)nc2ccccc21	none
COc1cc(/C=C/c2noc(-c3ccccc3O)n2)ccc1OC(C)=O	MEKK3 PB1 HTS 129.0 | MEKK2wt confirm inactive | MEKK2mut confirm inactive | MEKK3 confirm inactive
CCCCCCCCCC[n+]1cccc2c3ccccc3ccc21	MEKK2 WT-MEK5 213 | MEKK2wt confirm inactive | MEKK2mut confirm inactive | MEKK3 confirm inactive
Cc1nn2c(COc3ccc(NC(=O)c4ccccc4)cc3)nnc2c2ccccc12	MEKK3 PB1 HTS 147 | MEKK2wt confirm inactive | MEKK2mut confirm inactive | MEKK3 confirm inactive
COc1cccc(C(=O)N/N=c2\sc3ccccc3n2C)c1	none
COc1cc(/C=N\NC(=O)CNC(=O)C(c2ccccc2)c2ccccc2)ccc1O	none
CN(C)c1ccc(/C=C2\SC(=S)N(Nc3ncc(C(F)(F)F)cc3Cl)C2=O)cc1	MEKK2 WT-MEK5 305, MEKK2 mut-MEK5 309 (no result: Lipid droplet) | MEKK2wt confirm inactive | MEKK2mut confirm inactive | MEKK3 confirm 56
Cc1nn(C(C)C(=O)NCc2ccccc2)c(C)c1[N+](=O)[O-] (configuration not stated)	none (no result: Lipid droplet)
Cc1[nH]n(-c2cccc3ccccc23)c(=O)c1/C=N/NC(=O)c1cccc([N+](=O)[O-])c1	MEKK3 PB1 HTS 61[inhibitor] | MEKK2wt confirm inactive | MEKK2mut confirm inactive | MEKK3 confirm inactive
COc1ccc(/C=N\NC(=O)CNC(=O)C(c2ccccc2)c2ccccc2)cc1[N+](=O)[O-]	MEKK3 PB1 HTS 143 | MEKK2wt confirm inactive | MEKK2mut confirm inactive | MEKK3 confirm inactive
CCNC(=S)NNC(=O)C1CCCCC1	MEKK2 WT-MEK5 2.0[inhibitor], MEKK3 PB1 HTS 2.0[inhibitor] | MEKK2wt confirm inactive | MEKK2mut confirm inactive | MEKK3 confirm inactive
Cc1ccc(-n2cnc3scc(-c4cccs4)c3c2=O)cc1	none
CCOc1cc(N2CCCC2)ccc1[N+](=O)[O-]	MEKK3 PB1 HTS 133.0 | MEKK2wt confirm inactive | MEKK2mut confirm inactive | MEKK3 confirm inactive
CC(=O)c1c(N2CCN(C)CC2)[nH]c(-c2ccccc2)nc1=S	MEKK2 WT-MEK5 23.0, MEKK2 mut-MEK5 47.0 (no result: Lipid droplet) | MEKK2wt confirm inactive | MEKK2mut confirm inactive | MEKK3 confirm inactive
CCOc1ccc2c(c1)c(N=NC(=N)N)c(O)n2C	MEKK3 PB1 HTS 128.0 | MEKK2wt confirm inactive | MEKK2mut confirm inactive | MEKK3 confirm inactive
